Assay results as given in ChEMBL document CHEMBL4732226, “Discovery of a potent G-protein-coupled receptor 119 agonist for the treatment of type 2 diabetes” (Bioorg Med Chem, 2021).

Tests used:
[1] = target: T1, Glucose-dependent insulinotropic receptor (Homo sapiens, UniProt Q8TDV5); assay: Agonist activity at human GPR119 stably transfected in CHO-K1 cells assessed as increase in cAMP stimulation after 1 hr by enzyme immunoassay; format: functional, cell-based
T1 sequence (Q8TDV5 whole entry): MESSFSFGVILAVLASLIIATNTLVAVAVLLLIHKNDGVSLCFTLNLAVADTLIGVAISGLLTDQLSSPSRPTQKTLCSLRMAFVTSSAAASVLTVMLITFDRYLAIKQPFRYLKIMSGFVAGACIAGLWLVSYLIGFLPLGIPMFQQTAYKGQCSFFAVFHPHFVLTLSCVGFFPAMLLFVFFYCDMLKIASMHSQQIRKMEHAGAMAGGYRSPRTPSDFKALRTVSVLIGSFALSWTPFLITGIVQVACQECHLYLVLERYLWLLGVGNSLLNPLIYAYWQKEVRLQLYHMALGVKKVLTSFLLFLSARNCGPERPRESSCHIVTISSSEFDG

[2] = target: T2, Glucose-dependent insulinotropic receptor (Homo sapiens) (UniProt Q8TDV5); assay: Agonist activity at human GPR119 stably transfected in CHO-K1 cells assessed as increase in cAMP stimulation after 1 hr by enzyme immunoassay relative to AR231453; format: functional, cell-based
T2 sequence (whole entry): T1 sequence (Q8TDV5 whole entry)

[3] = Elimination rate constant in Sprague-Dawley rat at 25 mg/kg, po up to 24 hrs; format: ADME, organism-based; details: in vivo
Method in brief: (§1)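 Male SD rats fasted overnight, water ad libitum, fed 4 h after dosing. Single oral gavage of 25 mg/kg as a homogeneous suspension in 0.5% Tween 80 in 0.5% Na-CMC. Blood drawn into Na-heparin tubes at 0.25, 0.5, 1, 2, 4, 6, 8 and 24 h; plasma stored at -70°C. Parameters by non-compartmental analysis, with C0 taken as zero and BLQ samples set to zero.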

[4] = Tmax in Sprague-Dawley rat at 25 mg/kg, po up to 24 hrs; format: ADME, organism-based; details: in vivo; method in brief: as §1
[5] = AUC(0 to infinity) in Sprague-Dawley rat at 25 mg/kg, po up to 24 hrs; format: ADME, organism-based; set-up: route oral, dose 25 mg/kg, time <=24; details: in vivo; method in brief: as §1
[6] = AUC(0 to t) in Sprague-Dawley rat at 25 mg/kg, po up to 24 hrs; format: ADME, organism-based; set-up: route oral, dose 25 mg/kg, time <=24; details: in vivo; method in brief: as §1
[7] = Cmax in Sprague-Dawley rat at 25 mg/kg, po up to 24 hrs; format: ADME, organism-based; set-up: route oral, dose 25 mg/kg, time <=24; details: in vivo; method in brief: as §1
[8] = Half life in Sprague-Dawley rat at 25 mg/kg, po up to 24 hrs; format: ADME, organism-based; details: in vivo; method in brief: as §1
[9] = tested on: Mus musculus; assay: Antidiabetic activity in glucose-stimulated […] mouse assessed as reduction in blood glucose level at 50 mg/kg, po pretreated for 30 mins followed by glucose-stimulation and measured up to 120 mins by OGTT method relative to control; format: functional; set-up: scale not given: the % may be the effect or the level left; details: 0.5 h
Method in brief: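 C57 mice aged 6–8 weeks were grouped by non-fasting glucose and fasted overnight. Single oral dose of 50 mg/kg; 30 min later basal bleed and oral glucose 3 g/kg. Serum glucose taken at 20, 40, 60 and 120 min. Change in glucose AUC calculated.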

Row | Compound | EC50 ([1]; read-out: EC50) | Emax ([2]; filed as agonist) | other results
1 | Cc1c(Oc2cccc(/C=C3\SC(=O)NC3=O)c2)ncnc1OC1CCN(C(=O)OCC(C)C)CC1 |  |  | EC50 ([1]; cho-k1): Not Active
2 | COC(=O)N1CCC(Oc2ncnc(Oc3ccc(/C=C4\SC(=O)NC4=O)cc3)c2C)CC1 | 1410 nM | 53.3% | 
3 | CCOC(=O)N1CCC(Oc2cc(Oc3ccc(/C=C4\SC(=O)NC4=O)cc3)ncn2)CC1 | 790 nM | 51.8% | 
4 | CC(C)COC(=O)N1CCC(Oc2cc(Oc3ccc(/C=C4\SC(=O)NC4=O)cc3)ncn2)CC1 | 745 nM | 51% | 
5 | CC(C)COC(=O)N1CCC(Oc2cc(Oc3cccc(/C=C4\SC(=O)NC4=O)c3)ncn2)CC1 | 720 nM | 62.4% | 
6 | O=C1NC(=O)/C(=C/c2ccc(Oc3cc(OC4CCN(C(=O)OCc5ccccc5)CC4)ncn3)cc2)S1 | 107 nM | 88.3% | 
7 | COC(=O)N1CCC(Oc2cc(Oc3cccc(/C=C4\SC(=O)NC4=O)c3)ncn2)CC1 | 1870 nM |  | Emax [2]: 33.7%
8 | COC(=O)N1CCC(Oc2ncnc(Oc3cccc(/C=C4\SC(=O)NC4=O)c3)c2C)CC1 |  |  | EC50 ([1]; cho-k1): Not Active
9 | Cc1c(Oc2cccc(/C=C3\SC(=O)NC3=O)c2)ncnc1OC1CCN(C(=O)OCc2ccccc2)CC1 | 106 nM | 138% | 
10 | CCOC(=O)N1CCC(Oc2ncnc(Oc3ccc(/C=C4\SC(=O)NC4=O)cc3)c2C)CC1 | 157 nM | 141% | 
11 | CCOC(=O)N1CCC(Oc2ncnc(Oc3cccc(/C=C4\SC(=O)NC4=O)c3)c2C)CC1 |  |  | EC50 ([1]; cho-k1): Not Active
12 | COC(=O)N1CCC(Oc2cc(Oc3ccc(/C=C4\SC(=O)NC4=O)cc3)ncn2)CC1 |  |  | EC50 ([1]; cho-k1): Not Active
13 | Cc1c(Oc2ccc(/C=C3\SC(=O)NC3=O)cc2)ncnc1OC1CCN(C(=O)OCc2ccccc2)CC1 | 805 nM | 43.3% | 

The next lines start with results.

Row | EC50 ([1]; read-out: EC50) | Emax ([2]; filed as agonist) | Compound | other results
14 | 125 nM | 78.3% | CC(C)(C)OC(=O)N1CCC(Oc2cc(Oc3cccc(/C=C4\SC(=O)NC4=O)c3)ncn2)CC1 | 
15 | 153 nM | 98.3% | O=C1NC(=O)/C(=C/c2cccc(Oc3cc(OC4CCN(C(=O)OCc5ccccc5)CC4)ncn3)c2)S1 | 
16 |  | 68.8% | Cc1c(Oc2ccc(/C=C3\SC(=O)NC3=O)cc2)ncnc1OC1CCN(C(=O)OC(C)(C)C)CC1 | k el at 24 h [3]: 4.44e-05 s⁻¹; Tmax [4]: 2.25 h; AUC(0-inf) [5]: 8310 ng·h/mL; AUC(0-t) at 24 h [6]: 8110 ng·h/mL; Cmax [7]: 835 ng/mL; half-life [8]: 4.37 h; Activity [9]: 34.6%
17 | 75.1 nM | 70.2% | Cc1c(Oc2ccc(/C=C3\SC(=O)NC3=O)cc2)ncnc1OC1CCN(C(=O)OCC(C)C)CC1 | Activity [9]: 24%
18 |  | 122% | CC(C)(C)OC(=O)N1CCC(Oc2cc(Oc3ccc(/C=C4\SC(=O)NC4=O)cc3)ncn2)CC1 | 
19 | 6 nM | 100% | CC(C)c1noc(C2CCN(c3ncnc(Nc4ccc(S(C)(=O)=O)cc4F)c3[N+](=O)[O-])CC2)n1 | 
20 | 819 nM | 43.3% | CCOC(=O)N1CCC(Oc2cc(Oc3cccc(/C=C4\SC(=O)NC4=O)c3)ncn2)CC1 | 
